# Laboratory results from PubChem BioAssay AID493070 (Broad Institute, 2011).
# Activity calls are given as the source filed them.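 How the source made its calls: active means growth signal loss with fitted half-maximal concentration up to ten times the top valid dose; inconclusive means flat curve with 30 to 70% inhibition, or poor fit; inactive means the rest, including opposite-direction effects.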
# Experiment: C. albicans CaCi-2 growth inhibition, compound alone, dose response, counter-screen, Alamar Blue fluorescence, dry powder, set 5 (AID 493070)
# Conditions: 48 h; series mostly up to 26 µM; activity change, negative = inhibition: at the top concentration
# Outline: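 Technique: Alamar Blue fluorescence, Ex 544/Em 590 nm / Material: C. albicans CaCi-2 grown without fluconazole / Schedule: 48 h growth at 37 °C, 2 h dye step / Dosing: pinned compound / Buffer or medium: RPMI-based synthetic defined medium containing MOPS, glucose and uridine / Read-out basis: fungal growth from Alamar Blue RFU, signal loss indicating broad toxicity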
SMILES,"activity change, negative = inhibition",outcome
COc1ccc(NC(=O)Cn2c3ccccc3c3nc4n(c(=O)c32)CCS4)cc1,-4.77% (inactive),
O=C(Cn1c2ccc(F)cc2c2nc3n(c(=O)c21)CCS3)N1CCCCCC1,-9.37% (inactive),
O=c1c2[nH]c3ccccc3c2nc2n1CCS2,1.63% (inactive),
O=C(Cn1c2ccc(F)cc2c2nc3n(c(=O)c21)CCS3)N1CCCCC1,-3.59% (inactive),
O=C(Cn1c2ccccc2c2nc3n(c(=O)c21)CCS3)NCCc1ccc(Cl)cc1,2.63% (inactive),
O=C(Cn1c2ccccc2c2nc3n(c(=O)c21)CCCS3)c1ccc(F)cc1,2.75% (inactive),
O=C(Cn1c2ccccc2c2nc3n(c(=O)c21)CCS3)N1CCOCC1,-2.95% (inactive),
CCN(CC)C(=O)Cn1c2ccccc2c2nc3n(c(=O)c21)CCS3,,inactive
COC(=O)Cn1c(-c2ccccc2)nc2ccccc21,0.011% (inactive),
CCN(CC)C(=O)Cn1c2ccc(F)cc2c2nc3n(c(=O)c21)CCS3,3.09% (inactive),
CC1CCN(C(=O)Cn2c3ccccc3c3nc4n(c(=O)c32)CCCS4)CC1,1.1% (inactive),
COC(=O)Cn1nc(-c2ccccc2)c2ccccc21,-4.87% (inactive),
COc1ccc2c(c1)c1nc3n(c(=O)c1n2CC(=O)N1CCC(C)CC1)CCS3,0.019% [at 2.6 µM] (inactive),
O=C(Cn1c2ccccc2c2nc3n(c(=O)c21)CCS3)N1CCCCC1,-12% (inactive),
CC1CCN(C(=O)Cn2c3ccccc3c3nc4n(c(=O)c32)CCS4)CC1,2.14% (inactive),
CC1CCN(C(=O)Cn2c3ccc(F)cc3c3nc4n(c(=O)c32)CCCS4)CC1,1.51% (inactive),
O=C(O)Cn1nc(-c2ccccc2)c2ccccc21,-0.226% (inactive),
COc1ccc2c(c1)c1nc3n(c(=O)c1n2CC(=O)N1CCC(Cc2ccccc2)CC1)CCS3,2.34% (inactive),
O=C(Cn1c2ccc(F)cc2c2nc3n(c(=O)c21)CCS3)N1CCCC1,2.6% (inactive),
COC(=O)Cn1nc(-c2ccc(Cl)cc2)c2ccccc21,0.372% (inactive),
N#Cc1cccc(N2CCN(C(=O)c3ccc(Cl)cc3)CC2)n1,-1.78% (inactive),
O=C(Cn1c2ccccc2c2nc3n(c(=O)c21)CCS3)N1CCCC1,,inactive
O=C(Cn1c2ccccc2c2ccncc21)N1CCCCC1,-14% (inactive),
COC(=O)Cn1nc(-c2ccc(C)cc2)c2ccccc21,-1% (inactive),
O=c1c2[nH]c3ccc(F)cc3c2nc2n1CCS2,1.87% (inactive),
